# In PubChem BioAssay AID804 (SRMLSC, 2007):
# The whole screen tested about 140,000 compounds, of which about 710 (0.51%) were called active.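 Rule for the calls: active = inhibition above a set limit, 3 SD over the mean compound inhibition (cut at about 44% in these data); inactive = the rest.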 The entries come from a sample that favours actives as a whole.
# Experiment: BB579 yeast growth reduction, restrictive medium – S. cerevisiae, yeast lifespan-shortening project, primary screen (AID 804)
# Details: OD615, 48 h, at 10 µM, active compounds read high
# How it was run: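 Test system: S. cerevisiae DeaD strain BB579 yeast; Medium: restrictive CSMM-D medium; Compound: one dose, 10 µM compound with 0.25% DMSO; Incubation: 4 h cell preincubation, 48 h compound exposure, 30 °C humidified; Signal: OD at 615 nm; Benchmarks: amphotericin B at 10 µg/mL as positive control.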
row,Structure (SMILES),inhibition
1,Cc1occc1C(=O)Nc1nnc(C2CCCCC2)s1,-32.1% (inactive)
2,CC(C)C(=O)Nc1ccc2c3c(cccc13)CC2,-41.5% (inactive)
3,Cc1ccc(CCC(=O)Nc2ncc(Cc3cc(Cl)ccc3Cl)s2)o1,-66.6% (inactive)
4,COc1ccccc1CNC(=O)CN1CCC(n2cnc3cc(F)ccc32)CC1,-21.9% (inactive)
5,Cc1ccc(NC(=O)c2sc3nc(N)c(C#N)cc3c2N)cc1,-23.2% (inactive)
6,S=C1SCN(CCN2CCOCC2)CN1Cc1ccccc1,39.7% (inactive)
7,Cc1nc(Cl)c2oc3ccccc3c2n1,59.5% (active)
8,CCc1cccc(CC)c1NC(=S)NCc1ccc2[nH]c(C)cc2c1,54.3% (active)
9,O=C(CC(O)(C(F)(F)F)C(F)(F)F)Nc1ccc(Cl)c(Cl)c1,80.1% (active)
10,CCOc1cc(N2CCOCC2)c(OCC)cc1NC(=O)COC(=O)[C@H](Cc1c[nH]c2ccccc12)NC(C)=O,-16% (inactive)
11,CCC(=O)/C=C1\Sc2ccccc2N1CC,-18.9% (inactive)
12,Cc1c(Cl)cnc(NC(=O)COC(=O)c2ccc(S(=O)(=O)NCc3ccco3)cc2)c1Cl,-12.2% (inactive)
13,O=C(/C=C\c1ccc2c(c1)OCO2)NC1(C(=O)Nc2ccc3c(c2)OCCO3)CCCCC1,9.33% (inactive)
14,Cc1cc(/C=C2/NC(=O)NC2=O)c(C)n1-c1cccnc1,-7.15% (inactive)
15,CC(=O)N1C(C)c2ccccc2C(C)(C)CC12CCCCC2 (stereo not drawn),-16.3% (inactive)
16,O=C(CN1CCN(c2ccc(O)cc2)CC1)Nc1cc(S(=O)(=O)N2CCOCC2)ccc1Cl,-37.9% (inactive)
17,COc1ccc2nc(SCc3ccccc3)nc(C)c2c1,-34.5% (inactive)
18,Cc1ccc2nc(S(=O)(=O)O)[nH]c2c1,-11.6% (inactive)
19,S=C(NCc1ccc(Cl)cc1)NC12CC3CC(CC(C3)C1)C2,50% (active)
20,Cc1ccc(SCCC(=O)NC(C(C)C)C(C)C)cc1,-7.21% (inactive)

row,Structure (SMILES),inhibition
1,Cc1ccc2[nH]c(=O)c(CC=C(Cl)Cl)c(C)c2c1,-51.5% (inactive)
2,Clc1cccc(CN2COc3c(cc(Cl)c4cccnc34)C2)c1,99.4% (active)
3,CNC(=O)c1cc2c(ccc3ccccc32)oc1=N,87% (active)
4,CC(Sc1nnc2c(n1)C1CCC2(C)C1(C)C)C(=O)Nc1ccccc1 (stereo not drawn),-23.4% (inactive)
5,S=C(NCc1ccc(Cl)cc1)NC1CCCCC1,-27.3% (inactive)
6,CCCCC(O)(CCCC)C(=O)NN(C(=O)CCl)c1ccccc1,-4.22% (inactive)
7,Cc1cccc(OCC(=O)NC(=S)Nc2ccccc2N2CCOCC2)c1,-49.4% (inactive)
8,Cc1ccc(OCCOCCOc2ccc(Br)cc2/C=N\NC(=O)c2ccncc2)cc1,-32.5% (inactive)
9,CCCCC1N2CC3([N+](=O)[O-])CN1CC([N+](=O)[O-])(C2)C3(C)C (stereo not drawn),-27.8% (inactive)
10,O=C(NC(Nc1nc2ccc([N+](=O)[O-])cc2s1)(C(F)(F)F)C(F)(F)F)c1ccccc1,77.5% (active)
11,Cn1c(-c2ccco2)nc2cc3ccccc3cc21,60.5% (active)
12,O=C(Cc1coc2ccc3ccccc3c12)NCc1cccs1,-8.63% (inactive)
13,COc1cccc(/C=N\NC(=O)C2=NNC(=O)C2C)c1O (stereo not drawn),1.19% (inactive)
14,Cc1ccc(NC(=O)c2cccs2)cc1S(=O)(=O)N(C)C,-35.7% (inactive)
15,CCNC(=O)NC(=O)C(C)OC(=O)C1CCN(S(=O)(=O)c2ccccc2F)CC1 (stereo not drawn),6.21% (inactive)
16,O=C(Nc1ncccn1)c1cccs1,-21.9% (inactive)
17,O=c1c(Cl)c(NCc2ccc(F)cc2Cl)cnn1C12CC3CC(CC(C3)C1)C2,-27.1% (inactive)
18,CCCCn1c(=S)[nH]c2ccccc2c1=O,6.35% (inactive)
19,N=c1oc2ccccc2cc1C(=O)N/N=C/c1ccccc1,-35.6% (inactive)
20,CC1CCN(c2ccc(C(=O)Nc3nnc(C4CC4)s3)cc2[N+](=O)[O-])CC1,-33% (inactive)

row,Structure (SMILES),inhibition
1,Cc1scc(C(=O)NNC(=S)NCc2ccccc2)c1C,-2.5% (inactive)
2,CC(Oc1ccc2ccccc2c1)C(=O)NNC(=S)NC(=O)c1ccco1 (stereo not drawn),98.2% (active)
3,O=C1Nc2ccccc2C12Nc1ccccc1S2 (stereo not drawn),-30.7% (inactive)
4,CN1CCC(=NNC(=O)c2ccc(N(Cc3ccc(Cl)cc3)S(C)(=O)=O)cc2)CC1,-8.48% (inactive)
5,CCCCCCCC[n+]1cccc(C(=O)N2c3c(nc(N)[nH]c3=O)NC(C)C2C)c1 (stereo not drawn),-5.07% (inactive)
6,Cc1ccc(-n2c(SCC(=O)N3c4ccccc4Sc4ccccc43)nnc2-c2ccncc2)cc1,-47.4% (inactive)
7,CCCc1ccc(OCC(=O)NNC(=S)NC(=O)c2ccco2)cc1,98.5% (active)
8,O=C(CC(=O)Nc1ccc(Cl)c(Cl)c1)N/N=C/c1ccc(O)cc1,-54.1% (inactive)
9,O=C(Nc1nnc(C2CC2)s1)c1ccccn1,62% (active)
10,COc1ccc(C(=O)O/N=C(\N)Cc2ccc(Cl)cc2Cl)cc1OC,-25.8% (inactive)
11,NC(=O)C[C@@H]1NC(=O)CNC(=O)c2cc([N+](=O)[O-])cc(I)c2NCCC(C(N)=O)NC1=O (stereo partly drawn),1.08% (inactive)
12,C/C(=N/NC(=O)C1COc2ccccc2O1)c1ccco1 (stereo not drawn),-32.3% (inactive)
13,CN(c1nc2ccccc2n2c(-c3ccco3)nnc12)S(=O)(=O)c1ccccc1,-17.9% (inactive)
14,Cc1nn(C)c(C(=O)NNC(=S)NC2CCCCC2)c1Cl,-11.7% (inactive)
15,N#C/C(=C(/O)COC(=O)COc1ccc(Cl)cc1)c1nc2ccccc2[nH]1,-22.6% (inactive)
16,CCN=C1S/C(=C\c2cc(Br)ccc2OCC(=O)OCC)C(=O)N1CC,-14.3% (inactive)
17,CC(=O)NC1=NN(C(C)=O)C(C)(c2ccc(C)cc2)S1 (stereo not drawn),-33.1% (inactive)
18,CC(C)CNC(=S)Nc1ccc(F)cc1,14.5% (inactive)
